Results as given in ChEMBL document CHEMBL4834402, “Discovery of TAK-981, a First-in-Class Inhibitor of SUMO-Activating Enzyme for the Treatment of Cancer” (J Med Chem, 2021).

Key:
SUMO-activating enzyme [1] = biological target: T1, SUMO-activating enzyme (Homo sapiens, UniProt Q9UBT2); experiment: Inhibition of recombinant SAE (unknown origin) assessed as reduction in transfer of SUMO1 to UBC9 using SUMO1 as a substrate in presence of ATP at Km concentration by HTRF assay; type: protein-complex assay
T1 sequence (Q9UBE0 whole entry): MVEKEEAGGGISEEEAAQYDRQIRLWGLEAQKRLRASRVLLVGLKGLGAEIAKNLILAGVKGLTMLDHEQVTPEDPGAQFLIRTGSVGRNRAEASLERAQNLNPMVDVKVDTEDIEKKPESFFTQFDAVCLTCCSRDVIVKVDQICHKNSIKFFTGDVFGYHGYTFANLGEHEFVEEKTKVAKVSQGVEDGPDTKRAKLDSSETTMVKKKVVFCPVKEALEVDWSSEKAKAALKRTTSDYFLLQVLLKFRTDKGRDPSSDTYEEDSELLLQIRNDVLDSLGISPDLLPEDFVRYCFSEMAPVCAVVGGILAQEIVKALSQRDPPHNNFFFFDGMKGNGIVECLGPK
T1 sequence (Q9UBT2 whole entry): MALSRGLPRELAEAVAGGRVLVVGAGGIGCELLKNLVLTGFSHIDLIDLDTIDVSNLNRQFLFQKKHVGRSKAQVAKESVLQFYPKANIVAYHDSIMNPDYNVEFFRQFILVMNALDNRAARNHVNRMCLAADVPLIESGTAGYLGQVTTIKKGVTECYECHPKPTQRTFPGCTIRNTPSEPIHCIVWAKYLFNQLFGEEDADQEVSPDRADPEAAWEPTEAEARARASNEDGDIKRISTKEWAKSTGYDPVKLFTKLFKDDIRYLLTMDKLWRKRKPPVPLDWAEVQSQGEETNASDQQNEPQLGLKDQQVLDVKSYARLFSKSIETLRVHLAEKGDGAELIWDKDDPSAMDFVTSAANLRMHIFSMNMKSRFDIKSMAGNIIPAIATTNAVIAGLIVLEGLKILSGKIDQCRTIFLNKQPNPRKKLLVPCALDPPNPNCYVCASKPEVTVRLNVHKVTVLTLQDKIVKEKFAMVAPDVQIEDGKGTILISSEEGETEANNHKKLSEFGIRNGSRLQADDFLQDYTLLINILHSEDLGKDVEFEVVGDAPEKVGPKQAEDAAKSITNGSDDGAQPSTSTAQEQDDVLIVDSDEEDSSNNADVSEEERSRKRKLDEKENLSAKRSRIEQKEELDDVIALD
In short: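 HTRF transthiolation assay measuring transfer of SUMO1 to UBC9, the E2 for SAE.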

[2] = Inhibition of recombinant UAE (unknown origin) in presence of ATP at Km concentration by HTRF assay; set-up: species or system Homo sapiens
NEDD8 activating enzyme = biological target: T2, NEDD8 activating enzyme (Homo sapiens, UniProt Q8TBC4); experiment: Inhibition of recombinant NAE (unknown origin) in presence of ATP at Km concentration by HTRF assay; type: protein-complex assay
T2 sequence (Q8TBC4 whole entry): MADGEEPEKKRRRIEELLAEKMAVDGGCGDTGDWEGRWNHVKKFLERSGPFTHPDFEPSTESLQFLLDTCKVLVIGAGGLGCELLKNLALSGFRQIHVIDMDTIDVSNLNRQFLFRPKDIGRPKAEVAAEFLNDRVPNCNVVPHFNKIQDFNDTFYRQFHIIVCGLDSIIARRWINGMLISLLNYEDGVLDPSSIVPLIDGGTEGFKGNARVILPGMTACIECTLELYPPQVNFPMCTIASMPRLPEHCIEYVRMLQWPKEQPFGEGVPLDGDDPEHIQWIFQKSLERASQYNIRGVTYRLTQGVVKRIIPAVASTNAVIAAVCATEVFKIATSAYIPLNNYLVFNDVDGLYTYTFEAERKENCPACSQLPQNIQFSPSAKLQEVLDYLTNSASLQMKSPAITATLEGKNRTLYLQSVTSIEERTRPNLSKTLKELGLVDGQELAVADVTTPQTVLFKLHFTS
T2 sequence (Q13564 whole entry): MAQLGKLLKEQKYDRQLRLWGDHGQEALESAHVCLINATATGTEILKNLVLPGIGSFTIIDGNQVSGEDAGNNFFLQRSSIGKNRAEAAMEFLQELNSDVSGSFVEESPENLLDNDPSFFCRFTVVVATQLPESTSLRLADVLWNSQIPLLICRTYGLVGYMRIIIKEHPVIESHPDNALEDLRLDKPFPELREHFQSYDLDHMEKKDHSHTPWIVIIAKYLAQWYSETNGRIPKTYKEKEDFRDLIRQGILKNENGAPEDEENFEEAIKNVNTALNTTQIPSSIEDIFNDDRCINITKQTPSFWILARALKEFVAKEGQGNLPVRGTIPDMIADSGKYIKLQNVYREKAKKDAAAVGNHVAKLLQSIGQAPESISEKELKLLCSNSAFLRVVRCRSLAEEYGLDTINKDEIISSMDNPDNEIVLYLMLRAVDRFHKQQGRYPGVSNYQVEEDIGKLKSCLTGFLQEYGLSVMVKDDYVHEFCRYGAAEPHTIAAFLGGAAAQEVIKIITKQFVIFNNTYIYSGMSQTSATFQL

SUMO-activating enzyme [3] = biological target: T1, SUMO-activating enzyme; experiment: Inhibition of SAE in human HCT116 cells assessed as reduction in redistribution of SUMO2/3 proteins from nucleus to cytosol incubated for 4 hrs by immunofluorescence assay; type: cell-based, HCT-116
In short: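 HCT-116 cells exposed to compound across a concentration range for 4 h, then stained with anti-SUMO2/3 monoclonal antibody. Automated imaging scored the nuclear (inner) to cytoplasmic (outer) SUMO2/3 ratio. IC50 taken from the dose response.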

Row | SMILES | IC50 (SUMO-activating enzyme [1]) | IC50 [2] | IC50 (NEDD8 activating enzyme) | IC50 (SUMO-activating enzyme [3])
1 | NS(=O)(=O)OC[C@H]1C[C@@H](Nc2ncncc2C(=O)c2ccn(-c3ccccc3)n2)C[C@@H]1O | 67 nM | 468 nM | 32 nM | > 1000 nM
2 | NS(=O)(=O)OC[C@H]1C[C@@H](Nc2ncncc2C(=O)c2cc(Cc3cccc(Br)c3)cs2)C[C@@H]1O |  | > 1000 nM | 91 nM | 
3 | NS(=O)(=O)OC[C@H]1C[C@@H](Nc2ncncc2C(=O)c2ccn(Cc3ccccc3Cl)n2)C[C@@H]1O | 3.2 nM | > 1000 nM | 215 nM | 332 nM
4 | NS(=O)(=O)OC[C@H]1C[C@@H](Nc2ncncc2C(=O)c2ccn(Cc3cccc(Cl)n3)n2)C[C@@H]1O | 1 nM | > 1000 nM | 478 nM | 66 nM
5 | NS(=O)(=O)OC[C@H]1C[C@@H](Nc2ncncc2C(=O)c2ccn(Cc3cccc(Cl)c3)n2)C[C@@H]1O | 0.7 nM | > 1000 nM | 242 nM | 20 nM
6 | NS(=O)(=O)OC[C@H]1C[C@@H](Nc2ncncc2C(=O)c2ccn(Cc3cccc(Br)c3)c2)C[C@@H]1O | 0.6 nM | > 1000 nM | 10 nM | 14 nM
7 | CNC(c1cccc(Cl)c1)c1csc(C(=O)c2cncnc2N[C@@H]2C[C@H](COS(N)(=O)=O)[C@@H](O)C2)c1 (stereo partly drawn) | 3.7 nM | > 1000 nM | 956 nM | 436 nM
8 | NS(=O)(=O)OC[C@H]1C[C@@H](Nc2ncncc2C(=O)c2ccn(Cc3cccc(F)c3)n2)C[C@@H]1O | 2.9 nM | > 1000 nM | 357 nM | 515 nM
9 | NS(=O)(=O)OC[C@H]1C[C@@H](Nc2ncncc2C(=O)c2cnn(Cc3ccccc3)c2)C[C@@H]1O | 6.3 nM | > 1000 nM | 122 nM | 2940 nM
10 | Cc1sc(C(=O)c2cncnc2N[C@@H]2C[C@H](COS(N)(=O)=O)[C@@H](O)C2)cc1C1OCCc2ccc(Cl)cc21 (stereo in doubt; 47) | 11 nM |  | 87 nM | 3880 nM
11 | N#Cc1sc(C(=O)c2cncnc2N[C@@H]2C[C@H](COS(N)(=O)=O)[C@@H](O)C2)cc1Cc1cccc(Cl)c1 | 19 nM | > 1000 nM | > 1000 nM | 6260 nM
12 | NS(=O)(=O)OC[C@H]1C[C@@H](Nc2ncncc2C(=O)c2cc(Cc3cccc(Cl)c3)cs2)C[C@@H]1O |  | > 1000 nM | 64 nM | 
13 | Cc1sc(C(=O)c2cncnc2N[C@@H]2C[C@H](COS(N)(=O)=O)[C@@H](O)C2)cc1[C@H]1NCCc2ccc(Cl)cc21 | 30 nM | > 1000 nM | 554 nM | 399 nM
14 | NS(=O)(=O)OC[C@@H]1C[C@@H](Nc2ncncc2C(=O)c2ccn(Cc3ccccc3)n2)C[C@@H]1O | 22 nM | > 1000 nM | 806 nM | > 1000 nM
15 | NS(=O)(=O)OC[C@H]1C[C@@H](Nc2ncncc2C(=O)c2ccn(Cc3cccc(C(F)(F)F)c3)n2)C[C@@H]1O | 1.1 nM | > 1000 nM | 695 nM | 39 nM
16 | NS(=O)(=O)OC[C@H]1C[C@@H](Nc2ncncc2C(=O)c2ccn(Cc3cccc(Br)n3)n2)C[C@@H]1O | 0.7 nM | > 1000 nM | 581 nM | 49 nM
17 | Cc1cccc(Cn2ccc(C(=O)c3cncnc3N[C@@H]3C[C@H](COS(N)(=O)=O)[C@@H](O)C3)n2)c1 | 1.7 nM | > 1000 nM | 308 nM | 29 nM
18 | NS(=O)(=O)OC[C@H]1C[C@@H](Nc2ncncc2C(=O)c2cc(C3OCc4ccc(Cl)cc43)c(Cl)s2)C[C@@H]1O (stereo partly drawn) | 3 nM | > 1000 nM | > 1000 nM | 163 nM

Row | SMILES | IC50 (SUMO-activating enzyme [1]) | IC50 [2] | IC50 (NEDD8 activating enzyme) | IC50 (SUMO-activating enzyme [3])
19 | NS(=O)(=O)OC[C@H]1C[C@@H](Nc2ncncc2C(=O)c2ccn(Cc3ccccc3)n2)[C@@H](O)[C@@H]1O | 27 nM | > 1000 nM | 748 nM | 1530 nM
20 | NC(c1cccc(Cl)c1)c1csc(C(=O)c2cncnc2N[C@@H]2C[C@H](COS(N)(=O)=O)[C@@H](O)C2)c1 (stereo in doubt; 32) | 1.5 nM | > 1000 nM | 328 nM | 1030 nM
21 | NS(=O)(=O)OC[C@H]1C[C@@H](Nc2ncncc2C(=O)c2csc(Cc3cccc(Br)c3)c2)C[C@@H]1O | 18 nM | > 1000 nM | 523 nM | 4930 nM
22 | NS(=O)(=O)OC[C@H]1C[C@@H](Nc2ncncc2C(=O)c2ccn(Cc3ccccc3)c2)C[C@@H]1O | 1.7 nM | > 1000 nM | 23 nM | 30 nM
23 | NS(=O)(=O)OC[C@H]1C[C@@H](Nc2ncncc2C(=O)c2ccn(Cc3ccccc3)n2)[C@@H](F)[C@@H]1O | 2.3 nM | 492 nM | 688 nM | 260 nM
24 | NS(=O)(=O)OC[C@H]1C[C@@H](Nc2ncncc2C(=O)c2ccn(Cc3ccccc3)n2)C(F)(F)[C@@H]1O | 3.9 nM | > 1000 nM | > 1000 nM | 249 nM
25 | NS(=O)(=O)OC[C@H]1C[C@@H](Nc2ncncc2C(=O)c2ccn(CC3CCCCC3)n2)C[C@@H]1O | 8.2 nM | > 1000 nM | 276 nM | 1610 nM
26 | NS(=O)(=O)OC[C@H]1C[C@@H](Nc2ncncc2C(=O)c2cc(C3OCCc4c(Cl)cccc43)cs2)C[C@@H]1O (stereo partly drawn) | 1.7 nM | > 1000 nM | 265 nM | 76 nM
27 | NS(=O)(=O)OC[C@H]1C[C@@H](Nc2ncncc2C(=O)c2ccn(Cc3ccc(Cl)cc3)n2)C[C@@H]1O | 5.1 nM | > 1000 nM | > 1000 nM | 1880 nM
28 | CN1CCc2ccc(Cl)cc2C1c1csc(C(=O)c2cncnc2N[C@@H]2C[C@H](COS(N)(=O)=O)[C@@H](O)C2)c1 (stereo partly drawn) | 2.5 nM | > 1000 nM | > 1000 nM | 638 nM
29 | NS(=O)(=O)OC[C@H]1C[C@@H](Nc2ncncc2C(=O)c2ccn(Cc3cccc(OC(F)(F)F)c3)n2)C[C@@H]1O | 2.1 nM | > 1000 nM | > 1000 nM | 78 nM
30 | C#Cc1cccc(Cn2ccc(C(=O)c3cncnc3N[C@@H]3C[C@H](COS(N)(=O)=O)[C@@H](O)C3)n2)c1 | 1.1 nM | > 1000 nM | 304 nM | 22 nM
31 | NS(=O)(=O)OC[C@H]1C[C@@H](Nc2ncncc2C(=O)c2cc(C3NCc4ccc(Cl)cc43)cs2)C[C@@H]1O (stereo partly drawn) | 1.6 nM | > 1000 nM | > 1000 nM | 312 nM
32 | NS(=O)(=O)OC[C@H]1C[C@@H](Nc2ncncc2C(=O)c2ccn(Cc3ccc(Cl)o3)n2)C[C@@H]1O | 1.1 nM | > 1000 nM | 435 nM | 33 nM
33 | NS(=O)(=O)OC[C@H]1C[C@@H](Nc2ncncc2C(=O)c2ccn(Cc3ccccc3)n2)[C@H](F)[C@@H]1O | 3.8 nM | > 1000 nM | 334 nM | 517 nM
34 | NS(=O)(=O)OC[C@H]1C[C@@H](Nc2ncncc2C(=O)c2ccn(Cc3ccc(Cl)s3)n2)C[C@@H]1O | 2 nM | > 1000 nM | 353 nM | 228 nM
35 | NS(=O)(=O)OC[C@H]1C[C@@H](Nc2ncncc2C(=O)c2ccc(Cc3cccc(Br)c3)o2)C[C@@H]1O |  | > 1000 nM | 267 nM | 
